Assay results gathered from unrelated publications.
Compare with care: the assays were run in different laboratories.
Target: Dual specificity mitogen-activated protein kinase kinase 4 (MAP2K4, Homo sapiens, UniProt P45985)
Sequence (P45985 1-399, as in one of the studies): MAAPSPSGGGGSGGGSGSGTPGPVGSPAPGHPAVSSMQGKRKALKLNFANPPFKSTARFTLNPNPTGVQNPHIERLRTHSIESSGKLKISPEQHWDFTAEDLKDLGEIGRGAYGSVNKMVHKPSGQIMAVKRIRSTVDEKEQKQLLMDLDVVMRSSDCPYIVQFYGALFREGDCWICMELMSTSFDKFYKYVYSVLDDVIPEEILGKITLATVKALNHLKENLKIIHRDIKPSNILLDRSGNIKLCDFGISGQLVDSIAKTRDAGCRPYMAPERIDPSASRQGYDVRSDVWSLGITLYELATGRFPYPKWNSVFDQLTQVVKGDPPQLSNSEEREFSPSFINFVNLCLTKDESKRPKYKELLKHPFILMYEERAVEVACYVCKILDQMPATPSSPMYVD

Cc1ccc(C(=O)Nc2ccc(CN3CCN(C)CC3)c(C(F)(F)F)c2)cc1C#Cc1cnc2cccnn12  remaining activity (enzyme activity, inhibitor; 23.5 nM): 97%
Cc1sc(C(=O)NC2COC2)cc1-n1cc(NC(=O)Nc2c(F)cccc2Cl)cn1  remaining activity (enzyme activity, inhibitor; 10 µM): 93%
CN(CCCC(F)(F)F)c1nccc(-c2cnn3ncccc23)n1  remaining binding (binding; 1 µM): 100%
CC(C)(O)[C@H]1CC[C@H](Nc2ccc3ncc(-c4cccc(C(F)(F)F)c4)n3n2)CC1  remaining activity (enzyme activity, inhibitor; 1 µM): 102%
CCN1CCN(Cc2ccc(NC(=O)c3ccc(C)c(Oc4ccnc5[nH]ccc45)c3)cc2C(F)(F)F)CC1  inhibition (target engagement in cells, inhibitor, chemoproteomics; A-375; 0.5 µM): -23%
CC(C)(C)c1nc2c(s1)c1nc(N)ncc1c1ccc(NS(=O)(=O)c3c(F)cccc3F)c(F)c12  remaining activity (enzyme activity, inhibitor, radiometric; 1 µM): 81%
Nc1ncnc2occ(-c3ccc(NC(=O)Nc4cc(C(F)(F)F)ccc4F)cc3)c12  remaining signal (cell-free assay, inhibitor; 20 µM): 3.9%
C[C@H](c1ccc(F)cc1)N(Cc1cccc(C(=O)O)c1)C(=O)c1cnc2ccccc2c1  remaining binding (cell-free assay, competition with immobilised ligand; 1 µM): 100%
CC(C)(C)c1nc(-c2cccc(NS(=O)(=O)c3c(F)cccc3F)c2F)c(-c2ccnc(N)n2)s1  remaining activity (enzyme activity, inhibitor, radiometric; 1 µM): 87%
CN1CCN(c2cnc3c(C4CCN(C(=O)c5ccc(OC(F)(F)F)cc5N)CC4)ncnc3c2)CC1  remaining binding (cell-free assay, competition with immobilised ligand; 1 µM): 100%
O=C(Nc1cnn(-c2csc(C(=O)NC3COC3)c2)c1)Nc1ccccc1Cl  remaining activity (enzyme activity, inhibitor; 5 µM): 113%
